Data reported in ChEMBL document CHEMBL1143818, “Prevention of brain injury by the nonbacteriolytic antibiotic daptomycin in experimental pneumococcal meningitis” (2007).
Values after ≈ are worked out from the molar mass of the structure shown. Active and inactive are the calls of the source. The calls are words filed in the database; no cut-off is given here.

Tests used:
Streptococcus pneumoniae [1] = assay: Antimicrobial activity against Streptococcus pneumoniae infected Wistar rat CSF assessed as decrease in bacterial titer at 50 mg/kg, sc after 2 hrs; format: functional; settings: route subcutaneous
Procedure, shortened: (§1)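 Eleven-day-old Wistar rats infected intracisternally with 1.3 × 104 ± 0.5 × 10^4 CFU of S. pneumoniae serotype 3 clinical isolate in 10 μl saline. Single s.c. antibiotic dose started 18 h post-infection. CSF taken by cisterna magna puncture before therapy and at 20 h and 24 h post-infection. CFU counted by plating serial dilutions of 10 μl CSF on blood agar (detection limit 10^3 CFU/ml).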

Streptococcus pneumoniae [2] = assay: Antibacterial activity against Streptococcus pneumoniae serotype 3; format: functional
Procedure, shortened: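 MIC by gradient-strip diffusion (Etest) on blood agar plates inoculated with the study's serotype 3 clinical isolate, run per manufacturer's recommendations. Reference strain ATCC 49619 was tested in parallel. Result read as MIC in mg/liter.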

Streptococcus pneumoniae [3] = assay: Antibacterial activity against Streptococcus pneumoniae ATCC 49619; format: functional
Procedure, shortened: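 MIC by antibiotic gradient strip (Etest) on blood agar plates inoculated with the strain, per manufacturer's recommendations; reference strain tested in parallel with the serotype 3 clinical isolate.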

Rattus norvegicus [4] = assay: Effect on TNFalpha level in Streptococcus pneumoniae infected Wistar rat CSF at 50 mg/kg, sc after 2 to 6 hrs y ELISA; format: functional; settings: route subcutaneous
Procedure, shortened: (§2)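 Infant Wistar rats (11 days old) infected intracisternally with S. pneumoniae serotype 3 (1.3 × 104 ± 0.5 × 10^4 CFU). Single s.c. antibiotic dose given 18 h post-infection. CSF sampled by intracisternal puncture 2 and 6 h after dosing and at 24 h post-infection. Samples spun 5 min at 13,000 rpm, 4°C to remove bacteria and leukocytes, diluted 20-fold, then assayed for rat TNF-α by ELISA (detection limit <5 pg/ml).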

Rattus norvegicus [5] = assay: Decrease in TNFalpha level in Streptococcus pneumoniae infected Wistar rat CSF at 50 mg/kg, sc after 24 hrs by ELISA; format: functional; settings: route subcutaneous; procedure, shortened: as §2
Streptococcus pneumoniae [6] = assay: Effect on Streptococcus pneumoniae infection induced elevation of MMP9 level in Wistar rat CSF assessed as MMP-9/MMP-2 index at 50 mg/kg, sc after 20 hrs by gel zymography; format: functional; settings: route subcutaneous
Procedure, shortened: (§3)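 Intracisternally infected 11-day-old Wistar rats (S. pneumoniae serotype 3) dosed s.c. from 18 h. CSF sampled at 20, 24 or 40 h post-infection. 3 μl CSF run on nonreducing 10% SDS-PAGE containing 1% gelatin. Gels washed 1 h in 2.5% Triton X-100, incubated 18 h at 37°C (50 mM NaCl, 10 mM CaCl2, 50 mM Tris, pH 7.6), Coomassie stained. Lysis zones at 92 and 72 kDa measured by densitometry and reported as MMP-9/MMP-2 ratio. Uninfected saline-injected rats served as controls.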

Streptococcus pneumoniae [7] = assay: Effect on Streptococcus pneumoniae infection induced elevation of MMP9 level in Wistar rat CSF assessed as MMP-9/MMP-2 index at 50 mg/kg, sc after 24 hrs by gel zymography; format: functional; settings: route subcutaneous; procedure, shortened: as §3
Streptococcus pneumoniae [8] = assay: Effect on Streptococcus pneumoniae infection induced elevation of MMP9 level in Wistar rat CSF assessed as MMP-9/MMP-2 index at 50 mg/kg, sc after 40 hrs by gel zymography; format: functional; settings: route subcutaneous; procedure, shortened: as §3
Streptococcus pneumoniae [9] = assay: Effect on Streptococcus pneumoniae infection induced brain injury in Wistar rat hippocampal dentate gyrus assessed as number of apoptotic cells at 50 mg/kg, sc after 24 hrs; format: functional; settings: route subcutaneous
Procedure, shortened: (§4)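 Following intracisternal pneumococcal infection and s.c. dosing from 18 h, brains were taken at 20, 24 or 40 h after PFA perfusion. Cells with fragmented bodies or condensed nuclei were counted blind in three ×400 fields in each of the four dentate gyrus blades. Counts averaged over twelve coronal sections per animal. Uninfected rats served as controls.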

Streptococcus pneumoniae [10] = assay: Effect on Streptococcus pneumoniae infection induced brain injury in Wistar rat hippocampal dentate gyrus assessed as number of apoptotic cells at 50 mg/kg, sc after 40 hrs; format: functional; settings: route subcutaneous; procedure, shortened: as §4
Streptococcus pneumoniae [11] = assay: Antimicrobial activity against Streptococcus pneumoniae infected Wistar rat CSF assessed as decrease in bacterial titer at 50 mg/kg, sc after 6 hrs; format: functional, organism-based; set-up: dose 50 mg/kg; procedure, shortened: as §1
Streptococcus pneumoniae [12] = assay: Effect on Streptococcus pneumoniae infection induced brain injury in Wistar rat hippocampal dentate gyrus assessed as number of apoptotic cells at 50 mg/kg, sc after 20 hrs; format: functional; settings: route subcutaneous; procedure, shortened: as §4
Rattus norvegicus [13] = assay: Effect on TNFalpha level in Streptococcus pneumoniae infected Wistar rat CSF at 100 mg/kg, sc after 2 to 6 hrs y ELISA; format: functional; settings: route subcutaneous; procedure, shortened: as §2
Rattus norvegicus [14] = assay: Decrease on TNFalpha level in Streptococcus pneumoniae infected Wistar rat CSF at 100 mg/kg, sc after 24 hrs by ELISA; format: functional; settings: route subcutaneous; procedure, shortened: as §2
Streptococcus pneumoniae [15] = assay: Antimicrobial activity against Streptococcus pneumoniae infected Wistar rat CSF assessed as decrease in bacterial titer at 100 mg/kg, sc after 2 hrs; format: functional; settings: route subcutaneous; procedure, shortened: as §1

SMILES	Log10 cfu (Streptococcus pneumoniae [1])	MIC (Streptococcus pneumoniae [2]) [µg/mL]	MIC (Streptococcus pneumoniae [3]) [µg/mL]	Activity (Rattus norvegicus [4]) [pg/mL]	Activity (Rattus norvegicus [5]) [pg/mL]	Ratio (Streptococcus pneumoniae [6])	Ratio (Streptococcus pneumoniae [7])	Ratio (Streptococcus pneumoniae [8])	Activity (Streptococcus pneumoniae [9]) [%]	Activity (Streptococcus pneumoniae [10]) [%]	Activity (Streptococcus pneumoniae [11])	Activity (Streptococcus pneumoniae [12]) [%]	Activity (Rattus norvegicus [13]) [pg/mL]	Activity (Rattus norvegicus [14]) [pg/mL]	Log10 cfu (Streptococcus pneumoniae [15])
CCCCCCCCCC(=O)N[C@@H](Cc1c[nH]c2ccccc12)C(=O)N[C@H](CC(N)=O)C(=O)N[C@@H](CC(=O)O)C(=O)N[C@@H]1C(=O)NCC(=O)N[C@@H](CCCN)C(=O)N[C@@H](CC(=O)O)C(=O)N[C@H](C)C(=O)N[C@@H](CC(=O)O)C(=O)NCC(=O)N[C@H](CO)C(=O)N[C@@H]([C@H](C)CC(=O)O)C(=O)N[C@@H](CC(=O)c2ccccc2N)C(=O)O[C@@H]1C	3.6 /ml	0.25 (≈ 0.154 µM)	0.38 (≈ 0.234 µM)	3059	352	1.6	1.2	0.6	14.9	6.1	Active	5.5			
CO/N=C(\C(=O)N[C@@H]1C(=O)N2C(C(=O)O)=C(CSc3nc(=O)c(O)nn3C)CS[C@H]12)c1csc(N)n1 [CEFTRIAXONE]		0.023 (≈ 0.0415 µM)	0.094 (≈ 0.169 µM)										4578	249	6.3 /ml
